# Only some compounds are listed: those with a hit (about 2.9% of all), similar ones and a draw of the others.
# PAD4 FP inh = PAD4 (human) enzyme inhibition. AID 485272. Q9UM07. inhibition, % at 6.36 µM. hit rate 0.41% among 330,000. recombinant PAD4, RCA probe fluorescence polarization;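 active means percent inhibition above a cutoff equal to the mean of all tested compounds plus 3 SD, cut at about 15% in these data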;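 further: 0% = PAD4 with RCA probe and DMSO and 100% = probe without PAD4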
# Target sequence (Q9UM07 whole entry, looked up): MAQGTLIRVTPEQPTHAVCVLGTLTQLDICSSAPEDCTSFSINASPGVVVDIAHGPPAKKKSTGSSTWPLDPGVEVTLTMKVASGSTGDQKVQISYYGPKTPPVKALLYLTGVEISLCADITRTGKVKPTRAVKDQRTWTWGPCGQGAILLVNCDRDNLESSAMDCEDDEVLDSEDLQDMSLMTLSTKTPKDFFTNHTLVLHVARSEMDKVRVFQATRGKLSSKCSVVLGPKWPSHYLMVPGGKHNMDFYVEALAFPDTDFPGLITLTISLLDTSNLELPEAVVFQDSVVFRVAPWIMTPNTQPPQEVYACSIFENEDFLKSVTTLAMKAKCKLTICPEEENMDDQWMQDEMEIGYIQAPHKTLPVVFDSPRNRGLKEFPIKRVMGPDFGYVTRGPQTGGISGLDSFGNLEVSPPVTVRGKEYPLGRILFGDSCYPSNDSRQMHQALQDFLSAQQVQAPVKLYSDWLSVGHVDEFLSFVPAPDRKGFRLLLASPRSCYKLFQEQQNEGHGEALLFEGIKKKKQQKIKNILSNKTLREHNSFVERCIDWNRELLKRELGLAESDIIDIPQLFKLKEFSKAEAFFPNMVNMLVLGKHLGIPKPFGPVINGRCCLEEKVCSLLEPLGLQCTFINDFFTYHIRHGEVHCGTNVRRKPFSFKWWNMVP
# TCR-CD3 inh = human TCR-CD3 binding inhibition | TAMRA-labeled TCR probe fluorescence, biochemical | inhibition, % at 9.4 µM | hit rate 0.37% among 360,000 | AID 651800; in the data active means inhibition above about 19%;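 further: recombinant mutant TCR 2C K166C tagged with TAMRA read by polarization; 0% = receptor in buffer alone and 100% = receptor with positive control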
# HTRA1 inh = blocks human HTRA1 serine peptidase | Q92743 | recombinant HTRA1, FP-rhodamine activity-based probe, fluorescence polarization | inhibition, % at 5.96 µM | hit rate 0.5% among 340,000; in the data active means inhibition above about 36%;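 further: 0% = enzyme with DMSO and 100% = wells lacking enzyme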
# PRMT1 inh = PRMT1 (human) inhibition, primary screen; hit rate 1.3% among 370,000; AID 652257; Q99873; recombinant PRMT1, activity-based probe fluorescence polarization; inhibition, % at 2.79 µM;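 active means inhibition above about 21% made by adding two undisclosed values, limit read from the data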
# ABHD4 inh = inhibitors of mouse ABHD4 | Q8VD66 | hit rate 0.54% among 370,000 | purified mABHD4, FP-Rh probe fluorescence polarization | inhibition, % at 8.92 µM;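 active means inhibition exceeding the mean over every tested compound plus 3 SD, cut at about 30% in these data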;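 further: 0% = plate median of compound wells and 100% = S159A mutant with DMSO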
#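 System: mouse ABHD4 enzyme, wild type / Medium: HEPES pH 7.0, NaCl, Pluronic buffer / Reagent: FP-Rh activity-based fluorescent probe / Control set: S159A mutant high control, sample median low control / Detection: fluorescence polarization with parallel and perpendicular emission, 525/598 nm / Schedule: 45 min + 60 min at 25 °C / Compound dosing: 8.92 µM, single dose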
# SIAE primary = inhibitors of human sialic acid acetylesterase SIAE; Q9HAT2; SIAE FP-Rh probe binding, fluorescence polarization; inhibition, % at 9.66 µM; hit rate 0.69% among 370,000;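 active means inhibition above a cutoff: mean of compounds within the control limits plus 3 SD of those, cut at about 17% in these data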;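 further: 0% = plate median of compound wells and 100% = probe without SIAE protein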
# The depositor's hits bear a star; · = no result given.
SMILES,PAD4 FP inh,TCR-CD3 inh,HTRA1 inh,PRMT1 inh,ABHD4 inh,SIAE primary
NC(=O)C1CCN(c2nc(-c3ccc4c(c3)OCCCO4)cs2)CC1,·,·,·,-2,3,0
O=C(NCCO)Nc1ccc2nc(-c3ccco3)c(-c3ccco3)nc2c1,18*,·,·,·,·,·
O=C(Nc1cccc(Cl)c1)Nc1cc(S(=O)(=O)N2CCCCC2)ccc1Cl,-2,85*,-142,-2,-170,-230
COc1ccc(S(=O)(=O)Nc2ccc(O)c3ccccc23)cc1,7,-5,9,23*,37*,2
CN1CCCCC(NC(=O)c2ccc(F)cc2)C1=O (stereo not given),·,6,·,3,4,-3
O=C1C(C2=C(O)c3ccccc3C2=O)=Nc2ccccc21,-62,-3,22,21*,40*,10
O=c1c2ccccc2[nH]n1[C@@H](Cc1ccccc1)Cn1cc(-c2ccc(-c3ccccc3)cc2)nn1,·,·,·,8,-5,8
CN(CC(=O)Nc1ccccc1C(F)(F)F)Cc1c(O)ccc2ccccc12,-7,-6,0,17,-5,7
N#CC1=C(N)SC(N)=C(C#N)C1c1ccc([N+](=O)[O-])cc1,-6,0,-1,31*,10,-4
Nc1sc2c(c1C(=O)NC1CCS(=O)(=O)C1)CCCC2 (stereo not given),-8,-5,5,23*,21,22*
Cc1ccc(C(=O)Sc2cccccc2=O)cc1,1,9,22,45*,20,7
N=c1cc(C2(O)CCCCC2)n2c(nc3ccccc32)s1,-5,8,-6,25*,8,2
CN(c1ccccc1)S(=O)(=O)c1ccc(NC(=O)c2ccc(-c3ccccc3)cc2)cc1,0,63*,-51,0,-15,4
O=C1N=c2ccccc2=C1c1c(O)n(-c2cccc(F)c2)[nH]c1=O,-2,-4,3,21*,19,7
Cc1ccc(NC(=O)C2=C(c3ccccc3)S(=O)(=O)CCS2(=O)=O)cc1,-9,2,2,62*,4,-5
COc1ccc(C(=O)CCNc2cccc(Cl)c2)cc1,-2,0,-8,-1,-2,-2
CC(=O)c1ccc(NC(=O)c2ccc3nc(-c4ccco4)c(-c4ccco4)nc3c2)cc1,-16,·,39*,·,·,·
Cc1cccc(-n2c(O)c(C=Nc3ccccc3O)c3ccccc3c2=O)n1,0,40*,2,-1,3,-3
COc1ccc2c(c1)CC/C(=C\Nc1ccc3c(c1)OCO3)C2=O,4,-12,12,29*,18,10
COc1ccc(C(=O)Oc2c(CN3CCOCC3)cc(Cl)c3cccnc23)cc1,-2,-3,40*,-1,5,-4
CN(C)CCCN(C(=O)c1ccc(S(=O)(=O)N2CCc3ccccc3C2)cc1)c1nc2ccc(F)cc2s1,-3,2,-14,4,18,5
O=C1NC(=S)SC1=C1CCCC1,1,1,-2,24*,7,-2
Cc1ccc(CNc2ncnc3ccc(-c4ccc(CO)o4)cc23)o1,·,8,·,25*,10,0
CCOC(=O)[C@]12CCCC3=C1N(CCC3)C(=O)[C@@H](CC(=O)NCc1ccc(C)o1)C2,·,·,·,1,5,4
O=C(CCSCCC(=O)NCc1ccco1)NCc1ccco1,-3,2,·,24*,13,2
SMILES,PAD4 FP inh,TCR-CD3 inh,HTRA1 inh,PRMT1 inh,ABHD4 inh,SIAE primary
O=C(Nc1ccc(Cl)cc1)Nc1ccc2c(c1)N1CCN=C1S2,6,-15,10,16,5,19*
O=C(CCNC(=O)c1ccco1)Nc1ccccc1OC(F)F,0,2,8,3,1,5
COCCCNC(=S)Nc1ccc2nc(N3CCOCC3)cc(C)c2c1,-1,-4,6,0,0,4
COC(=O)[C@]12C[C@H](CC(=O)NCc3ccc(OC)c(OC)c3)C(=O)N(Cc3cccc4ccccc34)C1=C[C@H](C(C)(C)C)O[C@@H]2C,·,·,·,0,-10,1
O=C(O)CCSc1ccccn1,-6,1,3,19,6,4
COc1cccc(/C=C2\CC3(OC(=O)c4cccc(F)c4)CCCN2C3)c1 (stereo not given),·,·,·,1,-1,5
CCCCNS(=O)(=O)CC1NCc2ccc(C)cc21 (stereo not given),·,·,·,3,0,-1
C[C@H]1[C@H](NC(=O)c2cccc(Cl)c2)CC[C@@]23CCCN2C(=O)CCC[C@@H]13,·,·,·,-1,0,-5
COc1ccc(N2C(=O)c3n[nH]c(C)c3C2c2ccccc2)cc1 (stereo not given),·,11,·,-1,4,4
COC(=O)c1ccc2nc(-c3ccco3)c(Cc3ccccc3)n2c1,·,9,·,24*,4,3
CCOC(=O)c1cnc2c(C(=O)OC)cccc2c1NCc1ccco1,1,-4,-4,22*,4,3
COCC(=O)NCc1ccc2c(c1)cc(C)n2C,15*,14,-2,6,18,-1
CCc1cc2c(nc1CC)CCCN2Cc1ccccc1C(F)(F)F,·,-10,·,-2,-18,-6
CCOC(=O)C1Nc2ccc(C(F)(F)F)cc2C2c3ccccc3CC12 (stereo not given),3,-4,-1,-1,4,8
COC(=O)C[C@H]1CC[C@@H]2[C@H](COc3ccc(NC(=O)C(C)C)cc3C(=O)N2C)O1,·,·,·,4,0,-4
O=C(Nc1ccc(F)c(C(F)(F)F)c1)Nc1nnc(-c2ccncc2)s1,·,·,·,5,-15,-5
COc1ccc(C(=O)/C=C(\C)Nc2ccc3c(c2)OCO3)cc1,-1,9,10,22*,4,9
CC(=O)Nc1cc(OC(C)=O)c2nonc2c1OC(C)=O,83*,3,24,59*,13,7
CCOc1cc(OCC)cc(C(=O)N2CCC[C@@H]2C(=O)N2CCC[C@@H]2C(=O)NCc2cccc(OC)c2)c1,·,-2,·,0,-4,6
CCOC(=O)NC1(Nc2ccc(C)cc2)Oc2ccccc2O1,-3,-4,32,37*,22,9
CC(C)(C)C(=O)OC12CCCN(C1)/C(=C/c1ccccc1)C2 (stereo not given),·,·,·,0,4,-1
CC(C)c1ccc(S(=O)(=O)/N=C2\C=C(NS(=O)(=O)c3ccccc3)C(=O)c3ccccc32)cc1,1,-4,9,-5,51*,8
Cc1c[nH]c2cccc(-c3cc4ccccc4o3)c12,·,·,·,-6,3,5
Cc1ccc(Nc2n[nH]c(=S)s2)cc1F,·,4,0,22*,3,7
CN(C)CCCN(C(=O)c1ccc(S(=O)(=O)N2CCc3ccccc32)cc1)c1nc2ccc(Cl)cc2s1,9,1,-37,27*,8,-22
Cc1cccn2c(=O)c3cc(C#N)c(=NC(=O)c4ccccc4)n(Cc4ccco4)c3nc12,2,6,0,24*,3,-15
CC(C)C[C@H]1COc2cc(Br)ccc2S(=O)(=O)N1Cc1cn(Cc2ccc(C(F)(F)F)cc2)nn1,·,·,·,-3,6,5
